{
  "source": "ChEMBL document CHEMBL1131493",
  "about": "“Inhibitors of farnesyl protein transferase. 4-Amido, 4-carbamoyl, and 4-carboxamido derivatives of 1-(8-chloro-6,11-dihydro-5H-benzo[5,6]- cyclohepta[1,2-b]pyridin-11-yl)piperazine and 1-(3-bromo-8-chloro-6,11- dihydro-5H-benzo[5,6]cyclohepta[1,2-b]pyridin-11-yl)piperazine” (J Med Chem, 1998)",
  "key": {"Cynomolgus monkey [1]": {"tested_on": "Cynomolgus monkey", "assay": "In vivo antitumor efficacy in cynomolgus monkeys by injecting a dose of 10 mg/kg, as HCl salt in saline solution, perorally and the duration of action was reported", "type": "ADME, organism-based, Macaca fascicularis", "set-up": "dose 10 mg/kg, route oral", "details": "po", "in_short": "(§1)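 Cynomolgus monkeys; hydrochloride salt in saline iv, or compound given po (as hydrochloride, as micronized free base in corn oil, or as hydrochloride in 0.4% methyl cellulose, depending on compound).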"}, "[2]": {"assay": "Bioavailability in cynomolgus monkey (dose 5 mg/kg i.v.)", "type": "ADME, organism-based, Macaca fascicularis", "details": "in vivo, iv", "in_short": "(§2)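 Serum pharmacokinetics in nude mice or cynomolgus monkeys after oral (po) or iv dosing. Compounds were given as hydrochloride salts in 20% HPβCD unless otherwise noted. Other formulations were the hydrochloride salt in saline, the micronized free base in 20% HPβCD or corn oil (po) with saline for iv, or the hydrochloride salt in 0.4% methyl cellulose (po).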"}, "[3]": {"assay": "In vivo antitumor efficacy in cynomolgus monkeys by injecting a dose of 5 mg/kg, as HCl salt in saline solution, perorally and the total drug exposure was determined (0-8 hr)", "type": "ADME, organism-based, Macaca fascicularis", "set-up": "time < 8 hr, dose 5 mg/kg, route oral", "details": "cynomolgus monkey, po", "in_short": "as §1"}, "[4]": {"assay": "In vivo antitumor efficacy in cynomolgus monkeys by injecting a dose of 10 mg/kg, as HCl salt in saline solution, perorally and the maximum drug concentration was determined", "type": "ADME, organism-based, Macaca fascicularis", "set-up": "dose 10 mg/kg, route oral", "details": "cynomolgus monkey, po", "in_short": "as §1"}, "[5]": {"assay": "In vivo antitumor efficacy in nude mice by injecting a dose of 25 mg/kg, as HCl salt in saline solution, iv and the total drug exposure was determined. (0-24hr)", "type": "ADME, organism-based", "set-up": "time < 24 hr, dose 25 mg/kg, route intravenous", "details": "mouse"}, "[6]": {"assay": "In vivo antitumor efficacy in cynomolgus monkeys by injecting a dose of 5 mg/kg, as HCl salt in saline solution, perorally and the maximum drug concentration was determined", "type": "ADME, organism-based, Macaca fascicularis", "set-up": "dose 5 mg/kg, route oral", "details": "cynomolgus monkey, po", "in_short": "as §1"}, "[7]": {"assay": "In vivo antitumor efficacy in nude mice by injecting a dose of 25 mg/kg, as HCl salt in saline solution, perorally and the total drug exposure was determined (0-24hr)", "type": "ADME, organism-based", "set-up": "time < 24 hr, dose 25 mg/kg, route oral", "details": "mouse, po"}, "Mus musculus": {"tested_on": "Mus musculus", "assay": "In vivo antitumor efficacy in nude mice by injecting a dose of 25 mg/kg, as HCl salt in saline solution, perorally and the duration of action was reported", "type": "ADME, organism-based", "set-up": "dose 25 mg/kg, route oral", "details": "po"}, "[8]": {"assay": "(§3) Maximal plasma concentration in nude mice after 25 mg/kg oral dose", "type": "ADME, organism-based", "set-up": "dose 25 mg/kg, route oral", "details": "mouse"}, "[9]": {"assay": "In vivo antitumor efficacy in cynomolgus monkeys by injecting a dose of 5 mg/kg, as HCl salt in saline solution, intravenously and the total drug exposure was determined (0-8 hr)", "type": "ADME, organism-based, Macaca fascicularis", "set-up": "time < 8 hr, dose 5 mg/kg, route intravenous", "details": "cynomolgus monkey, iv", "in_short": "as §1"}, "[10]": {"assay": "In vivo antitumor efficacy in cynomolgus monkeys by injecting a dose of 10 mg/kg, as HCl salt in saline solution, perorally and the total drug exposure was determined (0-8 hr)", "type": "ADME, organism-based, Macaca fascicularis", "set-up": "time < 8 hr, dose 10 mg/kg, route oral", "details": "cynomolgus monkey, po", "in_short": "as §2"}, "[11]": {"assay": "In vivo antitumor efficacy in nude mice by injecting a dose of 25 mg/kg, micronized free base in 20% HPbetaCD, iv and the total drug exposure was determined. (0-24hr)", "type": "ADME, organism-based", "set-up": "time < 24 hr, dose 25 mg/kg, route intravenous", "details": "mouse"}, "[12]": {"molecular_target": "geranylgeranyltransferase type-I (Rattus norvegicus, UniProt P53610+Q04631)", "assay": "Inhibition of rat Geranylgeranyl transferase (GGPT)", "type": "protein-complex assay"}, "[13]": {"assay": "In vivo antitumor efficacy in cynomolgus monkeys by injecting a dose of 5 mg/kg, as HCl salt in saline solution, iv and the serum half-life was determined", "type": "ADME, organism-based, Macaca fascicularis", "set-up": "dose 5 mg/kg, route intravenous", "details": "cynomolgus monkey", "in_short": "as §1"}, "[14]": {"assay": "In vivo antitumor efficacy in nude mice by injecting a dose of 25 mg/kg, as HCl salt in saline solution, iv and the serum half-life was determined", "type": "ADME, organism-based", "set-up": "dose 25 mg/kg, route intravenous", "details": "mouse"}, "[15]": {"assay": "as §3", "type": "ADME, organism-based", "set-up": "dose 25 mg/kg, route oral", "details": "mouse", "remark": "listed apart in the source"}, "[16]": {"assay": "Oral bioavailability in mouse (nude) (dose 25 mg/kg i.v.)", "type": "ADME, organism-based", "details": "in vivo"}, "[17]": {"assay": "Oral bioavailability in nude mice", "type": "ADME, organism-based", "details": "mouse, in vivo, read-out: Bioavailabiility"}, "[18]": {"assay": "In vivo antitumor efficacy in nude mice by injecting a dose of 25 mg/kg, micronized free base in 20% HPbetaCD, perorally and the total drug exposure was determined (0-24hr)", "type": "ADME, organism-based", "set-up": "time < 24 hr, dose 25 mg/kg, route oral", "details": "mouse, po"}, "[19]": {"assay": "In vivo antitumor efficacy in nude mice by injecting a dose of 25 mg/kg, micronized free base in 20% HPbetaCD, iv and the serum half-life was determined", "type": "ADME, organism-based", "set-up": "dose 25 mg/kg, route intravenous", "details": "mouse"}, "[20]": {"assay": "Bioavailability in cynomolgus monkey (dose 25 mg/kg i.v.)", "type": "ADME, organism-based, Macaca fascicularis", "details": "in vivo, iv", "in_short": "as §2"}, "Cynomolgus monkey [21]": {"tested_on": "Cynomolgus monkey", "assay": "(§4) In vivo antitumor efficacy in cynomolgus monkeys by injecting a dose of 25 mg/kg, as the micronised free base in corn oil, perorally and the total drug exposure was determined (0-8 hr)", "type": "ADME, organism-based, Macaca fascicularis", "set-up": "time < 8 hr, dose 25 mg/kg, route oral", "details": "po, 8 h", "in_short": "as §2"}, "[22]": {"assay": "as §4", "type": "ADME, organism-based, Macaca fascicularis", "set-up": "time < 8 hr, dose 25 mg/kg, route oral", "details": "cynomolgus monkey, po", "in_short": "as §2"}, "Cynomolgus monkey [23]": {"tested_on": "Cynomolgus monkey", "assay": "In vivo antitumor efficacy in cynomolgus monkeys by injecting a dose of 25 mg/kg, as HCl salt in saline solution, perorally and the maximum drug concentration was determined", "type": "ADME, organism-based, Macaca fascicularis", "set-up": "dose 25 mg/kg, route oral", "details": "po", "in_short": "as §2"}, "[24]": {"assay": "In vivo antitumor efficacy in cynomolgus monkeys by injecting a dose of 25 mg/kg, as HCl salt in saline solution, iv and the total drug exposure was determined. (0-8 hr)", "type": "ADME, organism-based, Macaca fascicularis", "set-up": "time < 8 hr, dose 25 mg/kg, route intravenous", "details": "cynomolgus monkey", "in_short": "as §2"}, "Cynomolgus monkey [25]": {"tested_on": "Cynomolgus monkey", "assay": "(§5) In vivo antitumor efficacy in cynomolgus monkeys by injecting a dose of 25 mg/kg, as HCl salt in saline solution, iv and the serum half-life was determined", "type": "ADME, organism-based, Macaca fascicularis", "set-up": "dose 25 mg/kg, route intravenous", "details": "in vivo", "in_short": "as §2"}, "[26]": {"assay": "as §5", "type": "ADME, organism-based, Macaca fascicularis", "set-up": "dose 25 mg/kg, route intravenous", "details": "cynomolgus monkey, serum", "in_short": "as §2"}},
  "note": "Where “and” joins values, the source holds several entries; their conditions need not be identical. Identical values can stand only once.",
  "data": [
    {"smiles": "NC(=O)N1CCC(CC(=O)N2CCN(C3c4ccc(Cl)cc4CCc4cc(Br)cnc43)CC2)CC1", "note": "(stereo not given)", "values": [
      {"measurement": "Time above IC50", "setting": "Cynomolgus monkey [1]", "value": 24, "unit": "h"},
      {"measurement": "bioavailability", "setting": "[2]", "value": 35, "unit": "%"},
      {"measurement": "AUC at 8 h", "setting": "[3]", "value": 4270, "unit": "ng·h/mL"},
      {"measurement": "Cmax", "setting": "[4]", "value": 2000, "unit": "nM"},
      {"measurement": "AUC at 24 h", "setting": "[5]", "value": 33900, "unit": "ng·h/mL"},
      {"measurement": "Cmax", "setting": "[6]", "value": 500, "unit": "nM"},
      {"measurement": "AUC at 24 h", "setting": "[7]", "value": 70800, "unit": "ng·h/mL"},
      {"measurement": "Time above IC50", "setting": "Mus musculus", "value": 8, "unit": "h"},
      {"measurement": "Cmax", "setting": "[8]", "value": 71100, "unit": "nM"},
      {"measurement": "AUC at 8 h", "setting": "[9]", "value": 12300, "unit": "ng·h/mL"},
      {"measurement": "AUC at 8 h", "setting": "[10]", "value": 12700, "unit": "ng·h/mL"},
      {"measurement": "AUC at 24 h", "setting": "[11]", "value": 57200, "unit": "ng·h/mL"},
      {"measurement": "IC50", "setting": "[12]", "value": "> 35", "unit": "µM"},
      {"measurement": "half-life", "setting": "[13]", "value": 2.4, "unit": "h"},
      {"measurement": "half-life", "setting": "[14]", "value": 1.2, "unit": "h"},
      {"measurement": "Cmax", "setting": "[15]", "value": 38800, "unit": "nM"},
      {"measurement": "bioavailability", "setting": "[16]", "value": 100, "unit": "%"},
      {"measurement": "bioavailability", "setting": "[17]", "value": 96.6, "unit": "%"},
      {"measurement": "AUC at 24 h", "setting": "[18]", "value": 55200, "unit": "ng·h/mL"},
      {"measurement": "half-life", "setting": "[19]", "value": 1.5, "unit": "h"}
    ]},
    {"smiles": "O=C(Cc1cccnc1)N1CCN(C2c3ccc(Cl)cc3CCc3cccnc32)CC1", "note": "(stereo not given)", "values": [
      {"measurement": "AUC at 24 h", "setting": "[5]", "value": 1100, "unit": "ng·h/mL"},
      {"measurement": "F", "setting": "[20]", "value": 1.4, "unit": "%"},
      {"measurement": "bioavailability", "setting": "[20]", "value": 2.2, "unit": "%"},
      {"measurement": "AUC", "setting": "Cynomolgus monkey [21]", "value": 1.07, "unit": "uh ml-1"},
      {"measurement": "AUC at 8 h", "setting": "[22]", "value": 450, "unit": "ng·h/mL"},
      {"measurement": "Cmax", "setting": "Cynomolgus monkey [23]", "value": "290 nM and 110 nM"},
      {"measurement": "AUC at 24 h", "setting": "[7]", "value": 400, "unit": "ng·h/mL"},
      {"measurement": "Time above IC50", "setting": "Mus musculus", "value": 0.3, "unit": "h"},
      {"measurement": "AUC at 8 h", "setting": "[24]", "value": 48600, "unit": "ng·h/mL"},
      {"measurement": "IC50", "setting": "[12]", "value": "> 46", "unit": "µM"},
      {"measurement": "half-life", "setting": "[14]", "value": 0.2, "unit": "h"},
      {"measurement": "Cmax", "setting": "[15]", "value": 3900, "unit": "nM"},
      {"measurement": "bioavailability", "setting": "[16]", "value": 36, "unit": "%"},
      {"measurement": "T1/2", "setting": "Cynomolgus monkey [25]", "value": 1.5, "unit": "h"},
      {"measurement": "half-life", "setting": "[26]", "value": 1.5, "unit": "h"}
    ]}
  ]
}
